Experimental data from ChEMBL document CHEMBL1140666, “Synthesis and evaluation of alpha,beta-unsaturated alpha-aryl-substituted fosmidomycin analogues as DXR inhibitors” (Bioorg Med Chem Lett, 2007).

Test: Inhibition of Escherichia coli DXR
Procedure, shortened: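 Recombinant E. coli DXR was used. Conversion of substrate DOXP to MEP was followed through the reaction's NADPH dependence, and IC50 was derived from this.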

Point of comparison: `CC(=O)N(O)C/C=C(/c1cccs1)P(=O)(O)O`, IC50 42 µM. Against it:
- O=CN(O)CCC(c1ccc(Cl)c(Cl)c1)P(=O)(O)O (configuration not stated) — 710-fold lower, 0.059 µM
- CC(=O)N(O)C/C=C(/c1ccccc1)P(=O)(O)O — not separable, > 30 µM
- CC(=O)N(O)C/C=C(/c1cccc([N+](=O)[O-])c1)P(=O)(O)O — not separable, > 30 µM
- CC(=O)N(O)C/C=C(/c1ccc([N+](=O)[O-])cc1)P(=O)(O)O — within 1.5-fold, 34 µM
- CC(=O)N(O)C/C=C(/c1ccsc1)P(=O)(O)O — not separable, > 30 µM
- CC(=O)N(O)C/C=C(\c1ccccc1)P(=O)(O)O — 7.4-fold lower, 5.7 µM
- CC(=O)N(O)C/C=C(\c1ccc(C#N)cc1)P(=O)(O)O — 2.6-fold lower, 16 µM
- CC(=O)N(O)C/C=C(\Br)P(=O)(O)O — 93-fold lower, 0.45 µM
- CC(=O)N(O)C/C=C(\c1ccc(Cl)c(Cl)c1)P(=O)(O)O — 7.6-fold lower, 5.5 µM
- O=CN(O)CCCP(=O)(O)O [FOSMIDOMYCIN] — 1200-fold lower, 0.034 µM
- CC(=O)N(O)CCCP(=O)(O)O [FR-900098] — 1300-fold lower, 0.032 µM
